Data on 35 molecules can be found in ChEMBL document CHEMBL3046131, “Synthesis and quantitative structure-activity relationship (QSAR) study of novel isoxazoline and oxime derivatives of podophyllotoxin as insecticidal agents” (2012).

What all share (format): functional
For assay [1], the system named is Mythimna separata. The experiment in a line: Insecticidal activity against pre-third-instar larvae of Mythimna separata (Oriental armyworm) in wheat leaves at 1 mg/mL after 33 days by leaf-dipping method. To be noted: 792 h. The method, boiled down: (§1)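 Compounds dissolved in acetone at 1 mg/mL. Fresh wheat leaves dipped 3 s, then dried at room conditions. Acetone-only leaves served as blank control and toosendanin as positive control. Ten larvae per dish fed treated leaves, replenished when consumed, for 48 h. Untreated fresh leaves were then given until adult emergence. Held at 25 ± 2 °C, 65−80% RH, 12 h/12 h light/dark. Activity calculated by formula.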

The test system of assay [2] is Mythimna separata. The experiment in a line: Insecticidal activity against pre-third-instar larvae of Mythimna separata (Oriental armyworm) in wheat leaves at 1 mg/mL after 20 days by leaf-dipping method. The conditions noted are these: 480 h. The method, boiled down:
as §1

Assay [3] has as its system Mythimna separata. The experiment in a line: Insecticidal activity against pre-third-instar larvae of Mythimna separata (Oriental armyworm) in wheat leaves at 1 mg/mL after 5 days by leaf-dipping method. The conditions noted are these: 120 h. The gist of the method: as §1

Turning to `CCCCNC(=O)[C@@H]1[C@H](c2cc(OC)c(OC)c(OC)c2)c2cc3c(cc2C2=NOC[C@H]21)OCO3`, the figures for the mortality at 1000 µg/mL in the assay with Mythimna separata [1], in the assay with Mythimna separata [2] and in the assay with Mythimna separata [3] were 10.3%, 0% and 0%, respectively.

`COc1cc([C@@H]2c3cc4c(cc3/C(=N\O)[C@H]3COC(=O)[C@H]23)OCO4)cc(OC)c1OC`: the mortality at 1000 µg/mL with Mythimna separata [1] turned out to be 34.5%; in the assay with Mythimna separata [2], 24.1%; in the assay with Mythimna separata [3] it was 10%.

Regarding `COC(=O)[C@@H]1[C@H](c2cc(OC)c(OC)c(OC)c2)c2cc3c(cc2C2=NOC[C@H]21)OCO3`, the results for the mortality at 1000 µg/mL in the assay with Mythimna separata [1], in the assay with Mythimna separata [2] and in the assay on Mythimna separata [3] were 41.4%, 31% and 23.3%, respectively.

As to `CCOC(=O)[C@@H]1[C@H](c2cc(OC)c(OC)c(OC)c2)c2cc3c(cc2C2=NOC[C@H]21)OCO3`, the mortality at 1000 µg/mL in the assay with Mythimna separata [1] amounted to 44.8%; in the assay with Mythimna separata [2], 31%; in the assay on Mythimna separata [3], 20%.

`CCCCOC(=O)[C@@H]1[C@H](c2cc(OC)c(OC)c(OC)c2)c2cc3c(cc2C2=NOC[C@H]21)OCO3`: the values for the mortality at 1000 µg/mL in the assay with Mythimna separata [1], in the assay on Mythimna separata [2] and with Mythimna separata [3] were 58.6%, 34.5% and 23.3%, respectively.

Turning to `CCCCCCCCOC(=O)[C@@H]1[C@H](c2cc(OC)c(OC)c(OC)c2)c2cc3c(cc2C2=NOC[C@H]21)OCO3`, the mortality at 1000 µg/mL was found to be 37.9% in the assay with Mythimna separata [1], 34.5% in the assay on Mythimna separata [2] and 30% with Mythimna separata [3].

Take `COc1cc([C@@H]2c3cc4c(cc3C3=NOC[C@H]3[C@@H]2C(=O)OCCc2ccccc2)OCO4)cc(OC)c1OC`: the mortality at 1000 µg/mL turned out to be 41.4% in the assay on Mythimna separata [1], 27.6% with Mythimna separata [2] and 20% with Mythimna separata [3].

Regarding `COc1cc([C@@H]2c3cc4c(cc3C3=NOC[C@H]3[C@@H]2C(=O)OCc2ccccc2)OCO4)cc(OC)c1OC`, the mortality at 1000 µg/mL stood at 37.9% with Mythimna separata [1], 31% in the assay with Mythimna separata [2] and 23.3% in the assay on Mythimna separata [3].

With `COc1ccc(COC(=O)[C@@H]2[C@H](c3cc(OC)c(OC)c(OC)c3)c3cc4c(cc3C3=NOC[C@H]32)OCO4)cc1`, the results for the mortality at 1000 µg/mL with Mythimna separata [1], with Mythimna separata [2] and with Mythimna separata [3] were 44.8%, 37.9% and 26.7%, respectively.

Turning to `COc1cc([C@@H]2c3cc4c(cc3C3=NOC[C@H]3[C@@H]2C(=O)OCc2cccc(F)c2)OCO4)cc(OC)c1OC`, the mortality at 1000 µg/mL in the assay on Mythimna separata [1] was 34.5%; in the assay on Mythimna separata [2], 34.5%; in the assay on Mythimna separata [3], 23.3%.

Regarding `COc1cc([C@@H]2c3cc4c(cc3C3=NOC[C@H]3[C@@H]2C(=O)OCc2ccc([N+](=O)[O-])cc2)OCO4)cc(OC)c1OC`, the mortality at 1000 µg/mL in the assay with Mythimna separata [1] worked out at 27.6%; in the assay on Mythimna separata [2], 24.1%; with Mythimna separata [3], 23.3%.

Consider `COc1cc([C@@H]2c3cc4c(cc3C3=NOC[C@H]3[C@@H]2COC=O)OCO4)cc(OC)c1OC`, for which the results for the mortality at 1000 µg/mL in the assay on Mythimna separata [1], with Mythimna separata [2] and in the assay with Mythimna separata [3] were 24.1%, 10.3% and 0%, respectively.

Consider `CCCC(=O)OC[C@@H]1[C@H](c2cc(OC)c(OC)c(OC)c2)c2cc3c(cc2C2=NOC[C@H]21)OCO3`, for which the mortality at 1000 µg/mL was 34.5% in the assay with Mythimna separata [1], 13.8% in the assay with Mythimna separata [2] and 6.7% with Mythimna separata [3].

Regarding `CCCCCCCC(=O)OC[C@@H]1[C@H](c2cc(OC)c(OC)c(OC)c2)c2cc3c(cc2C2=NOC[C@H]21)OCO3`, the mortality at 1000 µg/mL in the assay with Mythimna separata [1] was 17.2%; in the assay with Mythimna separata [2], 6.9%; in the assay on Mythimna separata [3] it was 0%.

Consider `COc1cc([C@@H]2c3cc4c(cc3C3=NOC[C@H]3[C@@H]2COC(=O)Cc2ccccc2)OCO4)cc(OC)c1OC`, for which the mortality at 1000 µg/mL in the assay on Mythimna separata [1] turned out to be 20.7%; in the assay on Mythimna separata [2], 6.9%; with Mythimna separata [3], 6.7%.

As to `COc1cc([C@@H]2c3cc4c(cc3C3=NOC[C@H]3[C@@H]2COC(=O)c2ccccc2)OCO4)cc(OC)c1OC`, the mortality at 1000 µg/mL with Mythimna separata [1] came to 41.4%; with Mythimna separata [2], 27.6%; in the assay with Mythimna separata [3], 26.7%.

Regarding `COc1ccc(C(=O)OC[C@@H]2[C@H](c3cc(OC)c(OC)c(OC)c3)c3cc4c(cc3C3=NOC[C@H]32)OCO4)cc1`, the mortality at 1000 µg/mL came out at 37.9% in the assay with Mythimna separata [1], 13.8% in the assay on Mythimna separata [2] and 6.7% with Mythimna separata [3].

For `COc1cc([C@@H]2c3cc4c(cc3C3=NOC[C@H]3[C@@H]2COC(=O)c2cccc(F)c2)OCO4)cc(OC)c1OC`, the mortality at 1000 µg/mL in the assay with Mythimna separata [1] stood at 55.2%; in the assay on Mythimna separata [2], 34.5%; in the assay with Mythimna separata [3], 23.3%.

In the case of `COc1cc([C@@H]2c3cc4c(cc3C3=NOC[C@H]3[C@@H]2COC(=O)c2ccc([N+](=O)[O-])cc2)OCO4)cc(OC)c1OC`, the mortality at 1000 µg/mL with Mythimna separata [1] was 58.6%; in the assay with Mythimna separata [2] it was 37.9%; in the assay with Mythimna separata [3], 26.7%.

Turning to `COc1cc([C@@H]2c3cc4c(cc3/C(=N/OS(=O)(=O)c3ccc(C)cc3)[C@H]3COC(=O)[C@@H]23)OCO4)cc(OC)c1OC`, the mortality at 1000 µg/mL in the assay on Mythimna separata [1] was determined as 44.8%; in the assay on Mythimna separata [2], 34.5%; with Mythimna separata [3] it was 20%.

On to `CCc1ccc(S(=O)(=O)O/N=C2/c3cc4c(cc3[C@@H](c3cc(OC)c(OC)c(OC)c3)[C@@H]3C(=O)OC[C@H]23)OCO4)cc1`, for which the mortality at 1000 µg/mL amounted to 27.6% in the assay with Mythimna separata [1], 17.2% with Mythimna separata [2] and 3.3% with Mythimna separata [3].

With `COc1ccc(S(=O)(=O)O/N=C2/c3cc4c(cc3[C@@H](c3cc(OC)c(OC)c(OC)c3)[C@@H]3C(=O)OC[C@H]23)OCO4)cc1`, the results for the mortality at 1000 µg/mL in the assay on Mythimna separata [1], in the assay with Mythimna separata [2] and in the assay on Mythimna separata [3] were 24.1%, 3.5% and 0%, respectively.

Regarding `COc1cc([C@@H]2c3cc4c(cc3/C(=N/OS(=O)(=O)c3ccc(Cl)cc3)[C@H]3COC(=O)[C@@H]23)OCO4)cc(OC)c1OC`, the mortality at 1000 µg/mL in the assay with Mythimna separata [1] worked out at 55.2%; with Mythimna separata [2] it was 37.9%; in the assay on Mythimna separata [3], 26.7%.

In the case of `COc1cc([C@@H]2c3cc4c(cc3/C(=N/OS(=O)(=O)c3ccc(Br)cc3)[C@H]3COC(=O)[C@@H]23)OCO4)cc(OC)c1OC`, the mortality at 1000 µg/mL is 27.6% in the assay on Mythimna separata [1], 10.3% in the assay on Mythimna separata [2] and 0% in the assay on Mythimna separata [3].

For `COc1cc([C@@H]2c3cc4c(cc3/C(=N/OS(=O)(=O)c3cccc([N+](=O)[O-])c3)[C@H]3COC(=O)[C@@H]23)OCO4)cc(OC)c1OC`, the results for the mortality at 1000 µg/mL in the assay on Mythimna separata [1], with Mythimna separata [2] and in the assay with Mythimna separata [3] were 13.8%, 3.5% and 0%, respectively.

As for `COc1cc([C@@H]2c3cc4c(cc3/C(=N/OS(=O)(=O)c3ccc(Cl)c([N+](=O)[O-])c3)[C@H]3COC(=O)[C@@H]23)OCO4)cc(OC)c1OC`, the mortality at 1000 µg/mL in the assay with Mythimna separata [1] was found to be 13.8%; in the assay on Mythimna separata [2], 3.5%; in the assay on Mythimna separata [3], 0%.

Regarding `COc1cc([C@@H]2c3cc4c(cc3/C(=N/OS(C)(=O)=O)[C@H]3COC(=O)[C@@H]23)OCO4)cc(OC)c1OC`, the mortality at 1000 µg/mL in the assay with Mythimna separata [1] was 24.1%; in the assay on Mythimna separata [2], 17.2%; in the assay with Mythimna separata [3], 0%.

For the molecule `COc1cc([C@@H]2c3cc4c(cc3/C(=N/O)[C@H]3COC(=O)[C@@H]23)OCO4)cc(OC)c1OC`, the mortality at 1000 µg/mL in the assay with Mythimna separata [1] came out at 17.2%; in the assay with Mythimna separata [2] it was 6.9%; in the assay on Mythimna separata [3] it was 0%.

In the case of `COc1cc([C@@H]2c3cc4c(cc3/C(=N/OS(=O)(=O)c3ccccc3)[C@H]3COC(=O)[C@@H]23)OCO4)cc(OC)c1OC`, the mortality at 1000 µg/mL worked out at 24.1% in the assay on Mythimna separata [1], 6.9% in the assay on Mythimna separata [2] and 0% with Mythimna separata [3].

`COc1cc([C@@H]2c3cc4c(cc3C3=NOC[C@H]3[C@@H]2C(=O)O)OCO4)cc(OC)c1OC`: the mortality at 1000 µg/mL turned out to be 41.4% in the assay on Mythimna separata [1], 31% in the assay with Mythimna separata [2] and 20% in the assay with Mythimna separata [3].

As to `COc1cc([C@@H]2c3cc4c(cc3C3=NOC[C@H]3[C@@H]2CO)OCO4)cc(OC)c1OC` [ISOXAZOLOPODOPHYLLOL], the figures for the mortality at 1000 µg/mL in the assay on Mythimna separata [1], in the assay with Mythimna separata [2] and in the assay on Mythimna separata [3] were 37.9%, 20.7% and 20%, respectively.

With `COc1cc([C@@H]2c3cc4c(cc3C(=O)[C@H]3COC(=O)[C@@H]23)OCO4)cc(OC)c1OC` [PICROPODOPHYLLONE], the mortality at 1000 µg/mL came to 27.6% in the assay with Mythimna separata [1] and 20.7% in the assay on Mythimna separata [2].

For the molecule `COc1cc([C@@H]2c3cc4c(cc3[C@H](O)[C@H]3COC(=O)[C@H]23)OCO4)cc(OC)c1OC` [PODOFILOX], the mortality at 1000 µg/mL in the assay on Mythimna separata [1] was found to be 37.9%; in the assay on Mythimna separata [2], 10.3%; with Mythimna separata [3] it was 3.3%.

`COc1cc([C@@H]2c3cc4c(cc3C(=O)[C@H]3COC(=O)[C@H]23)OCO4)cc(OC)c1OC` [PODOPHYLLOTOXONE]: the mortality at 1000 µg/mL stood at 17.2% with Mythimna separata [1], 3.5% in the assay with Mythimna separata [2] and 6.7% in the assay with Mythimna separata [3].

`CC(=O)O[C@@H]1C[C@H](O)[C@@]23CO[C@@H](O)[C@]1(C)[C@@H]2C[C@@H](O)[C@]1(C)[C@@H]3C(=O)[C@H](OC(C)=O)[C@@]2(C)[C@H](c3ccoc3)C[C@H]3O[C@]321` [TOOSENDANIN]: the results for the mortality at 1000 µg/mL with Mythimna separata [1], in the assay with Mythimna separata [2] and in the assay with Mythimna separata [3] were 44.8%, 13.8% and 6.7%, respectively.

One may read the mortality as the percentage killed.
